Reference: ChEMBL document CHEMBL1124959, “Synthesis of peptidyl fluoromethyl ketones and peptidyl alpha-keto esters as inhibitors of porcine pancreatic elastase, human neutrophil elastase, and rat and human neutrophil cathepsin G” (J Med Chem, 1990)
Peptide text beside a SMILES is read from it. * marks the point of attachment. Dansyl = CN(C)c1cccc2c(S(=O)(=O)*)cccc12; MeOSuc = COC(=O)CCC(=O)*; Cbz = O=C(OCc1ccccc1)*; Boc = CC(C)(C)OC(=O)*; CF3 = FC(F)(F)*

What was measured:
[1] = target: Chymotrypsinogen B (Homo sapiens, UniProt P17538); assay: Binding affinity against alpha-chymotrypsin
Sequence of Chymotrypsinogen B (P17538 34-164 limits assumed, other chains not shown): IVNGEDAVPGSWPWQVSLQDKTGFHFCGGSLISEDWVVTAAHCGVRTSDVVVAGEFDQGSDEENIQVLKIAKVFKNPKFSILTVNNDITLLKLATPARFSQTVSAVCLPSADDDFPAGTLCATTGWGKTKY
Sequence of Chymotrypsinogen B (P17538 167-263 limits assumed, other chains not shown): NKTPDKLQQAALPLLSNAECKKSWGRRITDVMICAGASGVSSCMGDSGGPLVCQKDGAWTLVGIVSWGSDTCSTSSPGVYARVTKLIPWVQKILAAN

[2] = target: T1, Pancreatic elastase (Sus scrofa, UniProt P08419+P00772); assay: Binding affinity for porcine Elastase; format: protein assay
Procedure, shortened: (§1)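 Porcine pancreatic elastase was followed spectrophotometrically at 410 nm, 37 °C, with Suc-Ala-Pro-Ala-p-nitroanilide in pH 8.0 buffer (0.1 M NaCl, 0.01 M HEPES, 0.01 M Tris, 0.1% PEG 6000). Paired runs were done: enzyme added last, or enzyme preincubated with inhibitor before substrate. Only data up to 10% substrate consumption were used. K_i* came from steady-state rates fitted to competitive inhibition.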

[3] = target: T2, Cathepsin G (Homo sapiens, UniProt P08311); assay: Binding affinity against human Cathepsin G
T2 sequence (P08311 whole entry): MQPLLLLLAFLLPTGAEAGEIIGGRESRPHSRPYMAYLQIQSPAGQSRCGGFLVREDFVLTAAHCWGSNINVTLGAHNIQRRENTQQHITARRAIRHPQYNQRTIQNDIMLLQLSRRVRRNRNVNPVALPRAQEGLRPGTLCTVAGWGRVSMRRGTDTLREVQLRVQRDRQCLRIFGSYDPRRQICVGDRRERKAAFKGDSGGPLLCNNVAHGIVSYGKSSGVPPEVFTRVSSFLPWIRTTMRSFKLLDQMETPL
Procedure, shortened: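 Cathepsin G came from neutrophil granule extracts of sputum or, for rat, peritoneal lavage, extracted in 1 M NaCl/0.1% Brij 35 acetate buffer, pH 5.5. K_i = [I]/(v0/v1 − 1), using equilibrium velocity when binding was slow.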

[4] = target: T3, Neutrophil elastase (Homo sapiens, UniProt P08246); assay: Binding affinity against human Neutrophil Elastase
T3 sequence (P08246 whole entry): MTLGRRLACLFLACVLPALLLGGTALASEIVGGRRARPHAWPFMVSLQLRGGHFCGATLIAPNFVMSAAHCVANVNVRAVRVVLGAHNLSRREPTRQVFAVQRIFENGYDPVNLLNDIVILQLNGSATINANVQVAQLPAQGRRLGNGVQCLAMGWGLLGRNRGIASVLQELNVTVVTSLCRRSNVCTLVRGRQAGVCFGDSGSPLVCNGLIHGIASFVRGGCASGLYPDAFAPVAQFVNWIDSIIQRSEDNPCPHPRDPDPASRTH
Procedure, shortened: (§2)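 Human neutrophil elastase purified from purulent sputum. Activity was read at 410 nm (p-nitroaniline) at 37 °C with MeO-Suc-Ala-Ala-Pro-Val-p-nitroanilide in 0.1 M NaCl, 0.01 M HEPES, 0.01 M Tris, 0.1% PEG 6000, pH 8.0, 1.25% DMSO. Paired assays were run, one adding enzyme last and one preincubating enzyme with inhibitor. Data were limited to ≤10% substrate use. Steady-state K_i* came from the competitive inhibition equation.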

[5] = target: T1, Pancreatic elastase; assay: Binding affinity against porcine pancreatic Elastase; format: protein assay; procedure, shortened: as §1
[6] = target: T3, Neutrophil elastase; assay: Binding affinity against human leukocyte Elastase
[7] = target: T3, Neutrophil elastase; assay: Binding affinity against human Elastase for less active diasteriomer; procedure, shortened: as §2
[8] = target: T3, Neutrophil elastase; assay: Binding affinity against human Elastase for more active diasteriomer

SMILES	Ki [2]	further results
COC(=O)CCC(=O)N[C@@H](C)C(=O)N[C@@H](C)C(=O)N1CCC[C@H]1C(=O)N[C@@H](Cc1ccccc1)C(=O)C(=O)OC	–	Ki [1]: 79 nM
COC(=O)CCC(=O)NCCCC[C@H](NS(=O)(=O)C12CC3CC(CC(C3)C1)C2)C(=O)N1CCC[C@H]1C(=O)N[C@H](C(=O)C(F)(F)F)C(C)C	15 nM	–
COC(=O)CCC(=O)N[C@H](C(=O)N1CCC[C@H]1C(=O)N[C@@H](Cc1ccccc1)C(=O)C(=O)OC)C(C)C	–	Ki [3]: 1100 nM
CCOC(=O)C(=O)[C@H](C)NC(=O)[C@H](C)NC(=O)[C@H](C)NC(=O)[C@H](C)NC(=O)OCc1ccccc1	140 nM	–
COC(=O)C(=O)[C@H](C)NC(=O)[C@@H]1CCCN1C(=O)[C@H](C)NC(=O)[C@@H]1CCCN1C(C)=O	29 nM	–
COC(=O)CCC(=O)N[C@H](Cc1ccccc1)C(=O)N1CCC[C@H]1C(=O)N[C@H](C(=O)C(F)(F)F)C(C)C	28000 nM	–
CC(=O)N1CCC[C@H]1C(=O)N[C@@H](C)C(=O)N1CCC[C@H]1C(=O)N[C@@H](C)C(=O)C(=O)O	–	Ki [4]: 66000 nM; Ki [5]: 690 nM
CCOC(=O)C(F)(F)C(=O)[C@@H](NC(=O)[C@@H]1CCCN1C(=O)[C@H](C)NC(=O)[C@H](C)NC(=O)CCC(=O)OC)C(C)C	9900 nM	–
COC(=O)CCC(=O)N[C@@H](C)C(=O)N[C@@H](C)C(=O)N1CCC[C@H]1C(=O)N[C@H](C(=O)C(=O)OC)C(C)C	680 nM	–
CC(=O)N[C@@H](C)C(=O)N[C@@H](C)C(=O)N1CCC[C@H]1C(=O)N[C@@H](C)C(=O)C(F)(F)F (Ac-AAPA-CF3)	150 nM	Ki [3]: > 800000 nM
CC(=O)N1CCC[C@H]1C(=O)N[C@@H](C)C(=O)N1CCC[C@H]1C(=O)N[C@@H](C)C(=O)C(F)(F)F (Ac-PAPA-CF3)	240 nM	–
CC(=O)N1CCC[C@H]1C(=O)N[C@@H](C)C(=O)N1CCC[C@H]1C(=O)N[C@@H](C)C=O (Ac-PAPA-aldehyde)	–	Ki [5]: 800 nM
CC(C)[C@H](NC(=O)[C@@H]1CCCN1C(=O)[C@H](C)NC(=O)[C@H](C)NC(=O)OC(C)(C)C)C(=O)C(F)(F)F (Boc-AAPV-CF3)	32 nM	–
CC(C)[C@H](NC(=O)[C@@H]1CCCN1C(=O)[C@H](Cc1ccccc1)NC(=O)OC(C)(C)C)C(=O)C(F)(F)F (Boc-Phe-Pro-Val-CF3)	1800 nM	–
CC(C)[C@H](NC(=O)[C@H](CCCCNC(=O)OCc1ccccc1)NC(=O)OCc1ccccc1)C(=O)N1CCC[C@H]1C(=O)N[C@H](C(=O)C(F)(F)F)C(C)C (Cbz-K(Cbz)VPV-CF3)	–	Ki [6]: < 0.1 nM
CC(C)[C@H](NC(=O)[C@@H]1CCCN1C(=O)[C@H](C)NC(=O)[C@H](C)NS(=O)(=O)c1cccc2c(N(C)C)cccc12)C(=O)C(F)(F)F (Dansyl-AAPV-CF3)	88 nM	Ki [3]: > 600000 nM; Ki [7]: 110 nM; Ki [8]: 6.3 nM
COC(=O)CCC(=O)N[C@@H](C)C(=O)N[C@@H](C)C(=O)N1CCC[C@H]1C(=O)N[C@@H](Cc1ccccc1)C(=O)C(F)(F)F (MeOSuc-AAPF-CF3)	–	Ki [1]: 17 nM
COC(=O)CCC(=O)N[C@@H](C)C(=O)N[C@@H](C)C(=O)N1CCC[C@H]1C(=O)N[C@H](C(=O)C(F)(F)F)C(C)C (MeOSuc-AAPV-CF3)	33 nM	–
COC(=O)CCC(=O)N[C@H](C(=O)N1CCC[C@H]1C(=O)N[C@@H](Cc1ccccc1)C(=O)C(F)(F)F)C(C)C (MeOSuc-Val-Pro-Phe-CF3)	–	Ki [3]: 3000 nM
